ChEMBL document CHEMBL1128673, “Conformationally constrained phosphotyrosyl mimetics designed as monomeric Src homology 2 domain inhibitors” (J Med Chem, 1995)

Assays:
[1] = target: Growth factor receptor-bound protein 2 (Homo sapiens) (UniProt P62993); assay: In vitro binding to Growth factor receptor bound protein 2
Procedure, shortened: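 GST–Grb2 SH2 fusion (0.5–1.0 μM, Bradford-estimated) with 35 fmol (67 nCi) [125I]Bolton–Hunter-labelled Shc pY317 phosphopeptide and varying unlabelled pTyr analogue in 20 mM Tris-HCl, 250 mM NaCl, 0.1% BSA, 10 mM DTT, pH 7.4. Glutathione-agarose was added, then overnight at 22 °C with mixing. After centrifugation at 12000g for 5 min, unwashed pellet radioactivity was gamma-counted.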

[2] = In vitro binding to p85-C SH2 domain
Procedure, shortened: (§1)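 GST fusion of the p85 PI-3 kinase C-terminal SH2 domain (0.5–1.0 μM, Bradford) with 35 fmol (67 nCi) [125I]Bolton–Hunter-labelled IRS-1 pY628 phosphopeptide and varying unlabelled pTyr analogue in 20 mM Tris-HCl, 250 mM NaCl, 0.1% BSA, 10 mM DTT, pH 7.4. Glutathione-agarose capture ran overnight at 22 °C, then 12000g for 5 min; pellet 125I was gamma-counted.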

[3] = In vitro binding to Phospholipase C-gamma SH2 domain
Procedure, shortened: as §1, with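 “Competition binding used GST” for “GST”, “PLCγ” for “p85 PI-3 kinase”, “PDGF pY1021” for “IRS-1 pY628”, “plus” for “and”, “analogue. Buffer was” for “analogue in”, “°C with mixing,” for “°C,”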

[4] = target: T1, Tyrosine-protein phosphatase non-receptor type 11 (Homo sapiens) (UniProt Q06124); assay: In vitro binding to SH-PTP2-N (SHP-2) SH2 domain
T1 sequence (whole entry): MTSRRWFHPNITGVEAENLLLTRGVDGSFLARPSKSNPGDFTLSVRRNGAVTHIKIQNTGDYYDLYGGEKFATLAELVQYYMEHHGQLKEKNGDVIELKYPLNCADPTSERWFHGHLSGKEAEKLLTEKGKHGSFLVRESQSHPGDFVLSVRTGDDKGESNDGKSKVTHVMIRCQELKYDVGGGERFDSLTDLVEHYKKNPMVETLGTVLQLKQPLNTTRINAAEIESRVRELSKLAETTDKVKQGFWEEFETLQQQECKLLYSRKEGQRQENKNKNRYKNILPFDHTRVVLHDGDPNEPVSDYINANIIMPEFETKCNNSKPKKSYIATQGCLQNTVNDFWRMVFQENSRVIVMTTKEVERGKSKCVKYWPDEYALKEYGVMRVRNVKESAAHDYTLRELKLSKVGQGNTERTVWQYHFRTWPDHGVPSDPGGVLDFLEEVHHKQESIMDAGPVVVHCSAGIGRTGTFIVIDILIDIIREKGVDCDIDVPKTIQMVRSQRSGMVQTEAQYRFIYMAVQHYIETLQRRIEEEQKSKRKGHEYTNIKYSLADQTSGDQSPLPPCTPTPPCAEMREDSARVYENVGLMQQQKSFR
Procedure, shortened: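 SH-PTP2 N-terminal SH2 domain as a GST fusion (0.5–1.0 μM, Bradford) was mixed with 35 fmol (67 nCi) [125I]Bolton–Hunter IRS-1 pY1172 phosphopeptide and varying unlabelled pTyr analogue in 20 mM Tris-HCl, 250 mM NaCl, 0.1% BSA, 10 mM DTT, pH 7.4. Glutathione-agarose pull-down ran overnight at 22 °C, then 12000g for 5 min, with gamma counting of unwashed pellets.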

[5] = target: Tyrosine-protein kinase Lck (Homo sapiens) (UniProt P06239); assay: In vitro binding to p56 Lck SH2 domain
Procedure, shortened: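 Lck SH2 domain as a GST fusion (0.5–1.0 μM, Bradford) with 35 fmol (67 nCi) [125I]Bolton–Hunter hmT pY324 phosphopeptide and varying unlabelled pTyr analogue in 20 mM Tris-HCl, 250 mM NaCl, 0.1% BSA, 10 mM DTT, pH 7.4. Complexes were captured on glutathione-agarose overnight at 22 °C, pelleted at 12000g for 5 min, and unwashed pellets gamma-counted.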

[6] = target: Proto-oncogene tyrosine-protein kinase Src (Homo sapiens) (UniProt P12931); assay: In vitro binding to Src SH2 domain
Proto-oncogene tyrosine-protein kinase Src (Homo sapiens), sequence (P12931 2-536 limits assumed): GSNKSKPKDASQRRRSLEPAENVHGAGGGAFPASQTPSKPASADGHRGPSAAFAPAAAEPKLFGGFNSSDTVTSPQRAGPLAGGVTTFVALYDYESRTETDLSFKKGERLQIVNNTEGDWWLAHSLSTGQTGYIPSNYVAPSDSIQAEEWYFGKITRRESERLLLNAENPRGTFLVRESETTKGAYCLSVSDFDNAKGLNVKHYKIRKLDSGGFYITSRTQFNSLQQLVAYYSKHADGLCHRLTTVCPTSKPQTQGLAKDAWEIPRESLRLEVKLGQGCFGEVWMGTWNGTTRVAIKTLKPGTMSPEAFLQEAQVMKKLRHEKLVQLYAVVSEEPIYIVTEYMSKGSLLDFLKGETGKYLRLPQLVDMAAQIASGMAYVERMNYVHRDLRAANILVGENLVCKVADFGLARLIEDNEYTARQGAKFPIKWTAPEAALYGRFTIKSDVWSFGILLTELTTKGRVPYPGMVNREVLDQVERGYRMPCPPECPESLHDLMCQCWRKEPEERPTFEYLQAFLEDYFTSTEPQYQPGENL

Tyrosine-protein kinase Lck (Homo sapiens), sequence (P06239 2-509 limits assumed): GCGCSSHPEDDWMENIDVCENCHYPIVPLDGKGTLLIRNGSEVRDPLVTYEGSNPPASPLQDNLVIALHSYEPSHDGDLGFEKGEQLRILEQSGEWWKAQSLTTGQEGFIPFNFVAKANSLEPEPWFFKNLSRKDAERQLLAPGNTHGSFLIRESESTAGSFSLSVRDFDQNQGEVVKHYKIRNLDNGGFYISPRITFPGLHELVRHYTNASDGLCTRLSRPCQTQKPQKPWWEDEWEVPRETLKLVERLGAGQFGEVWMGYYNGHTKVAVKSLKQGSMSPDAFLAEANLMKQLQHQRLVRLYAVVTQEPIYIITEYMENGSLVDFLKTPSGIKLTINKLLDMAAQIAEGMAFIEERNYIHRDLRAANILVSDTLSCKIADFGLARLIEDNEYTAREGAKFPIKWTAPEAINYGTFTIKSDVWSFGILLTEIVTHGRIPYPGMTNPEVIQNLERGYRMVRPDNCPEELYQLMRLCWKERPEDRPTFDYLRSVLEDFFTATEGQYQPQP
Growth factor receptor-bound protein 2 (Homo sapiens), sequence (P62993 whole entry, looked up, the tested form may be a part): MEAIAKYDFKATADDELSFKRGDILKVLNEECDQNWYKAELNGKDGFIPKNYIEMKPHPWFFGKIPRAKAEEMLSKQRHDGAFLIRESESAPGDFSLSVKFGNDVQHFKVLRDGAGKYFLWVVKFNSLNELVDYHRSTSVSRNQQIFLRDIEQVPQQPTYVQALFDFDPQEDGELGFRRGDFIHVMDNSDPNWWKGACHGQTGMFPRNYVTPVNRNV

| SMILES | ID50 [1] [mM] | ID50 [2] [mM] | ID50 [3] [mM] | ID50 [4] [mM] | ID50 [5] [mM] | ID50 [6] [mM] |
| --- | --- | --- | --- | --- | --- | --- |
| CC(=O)N[C@H](C(N)=O)[C@@H]1CCc2cc(OP(=O)(O)O)ccc21 (racemic) | > 3 | 1.5 | > 3 | > 3 | > 3 | > 3 |
| N[C@@H](Cc1ccc(OP(=O)(O)O)cc1)C(=O)O | 6.2 | 3.5 | 2.3 | > 33 | 5 | 3.5 |
| CC(=O)N1CC2Cc3cc(OP(=O)(O)O)ccc3C(C)(C2)C1 (racemic) | – | 1.3 | > 3 | > 3 | > 3 | 0.9 |
| CC(=O)N[C@@H](Cc1ccc(OP(=O)(O)O)cc1)C(N)=O | – | 1.5 | 0.4 | > 3 | > 3 | 1 |
| CC(=O)N[C@H](C(N)=O)[C@H]1CCc2cc(OP(=O)(O)O)ccc21 (racemic) | > 3 | 1.5 | > 3 | > 3 | 1.5 | > 3 |
| CC(=O)N1CC2Cc3cc(O)ccc3C(C)(C2)C1 (racemic) | – | > 5 | > 6 | > 3 | > 6 | > 6 |
